An excerpt weighted towards active compounds, which were near 3% of everything screened.
HIF act = HIF pathway transcriptional activation; activation, % at 7.5 µM (by protocol); AID 1910; U2OS HRE-luciferase reporter, luminescence; normalized: DMSO 0%, desferrioxamine 100%; actives 0.32% (n = 300,000);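 active = mean activation of at least 10% of the iron chelator positive control signal, with at least half of replicates also reaching 10%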
CR mimetic SO = caloric restriction mimetics inhibiting age-related superoxide in yeast; S. cerevisiae aged cells, superoxide DHE fluorescence; active compounds read low; superoxide response (% of plate mean), % at 10 µM; actives 0.18% (n = 330,000); AID 2690;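 active = superoxide response under a set limit, about three screen SD below normal, cut at about 65% in these data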;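 also: yeast aged for seven days with compound at 30 °C before DHE staining; 100% = average MFI of all compound-treated wells on the plate with controls excluded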
NRP1-CendR mod = alters CendR peptide binding to human NRP-1; O14786; FAM-RPARPAR peptide binding to NRP-1, fluorescence polarization; inhibition, % at 25 µM; actives 0.85% (n = 360,000); AID 602438;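 active = inhibition or corrected inhibition above about 18%, plus a signal ratio from 0.5 to 1.5, limit read from the data, passing the limit was not always enough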
Target sequence (O14786 whole entry, looked up): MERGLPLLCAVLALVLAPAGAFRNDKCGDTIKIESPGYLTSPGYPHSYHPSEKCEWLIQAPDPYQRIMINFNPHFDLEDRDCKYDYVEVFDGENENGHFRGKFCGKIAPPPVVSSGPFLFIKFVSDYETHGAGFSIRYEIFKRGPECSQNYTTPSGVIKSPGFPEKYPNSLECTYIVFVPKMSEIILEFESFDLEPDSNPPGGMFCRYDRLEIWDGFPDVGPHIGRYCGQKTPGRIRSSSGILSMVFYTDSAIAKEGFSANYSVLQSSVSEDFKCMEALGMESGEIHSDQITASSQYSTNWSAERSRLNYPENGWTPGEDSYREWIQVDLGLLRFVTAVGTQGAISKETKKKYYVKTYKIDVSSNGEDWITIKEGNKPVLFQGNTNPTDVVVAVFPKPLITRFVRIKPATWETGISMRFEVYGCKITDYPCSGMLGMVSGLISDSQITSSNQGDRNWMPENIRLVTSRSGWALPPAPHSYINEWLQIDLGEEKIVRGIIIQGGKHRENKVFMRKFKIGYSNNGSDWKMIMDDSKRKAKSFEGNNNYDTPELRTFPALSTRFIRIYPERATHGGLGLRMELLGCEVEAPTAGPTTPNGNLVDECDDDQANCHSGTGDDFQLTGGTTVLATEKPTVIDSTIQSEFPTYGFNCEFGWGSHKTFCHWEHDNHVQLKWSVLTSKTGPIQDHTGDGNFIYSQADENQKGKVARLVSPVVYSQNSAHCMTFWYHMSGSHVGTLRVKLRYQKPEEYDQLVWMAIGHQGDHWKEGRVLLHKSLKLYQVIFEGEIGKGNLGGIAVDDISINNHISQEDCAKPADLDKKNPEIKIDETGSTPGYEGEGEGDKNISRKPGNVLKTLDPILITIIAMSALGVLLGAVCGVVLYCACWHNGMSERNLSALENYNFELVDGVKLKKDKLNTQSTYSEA
T cruzi repl = T. cruzi replication inhibition; actives 1.4% (n = 300,000); T. cruzi beta-gal in NIH3T3, luminescence, 90 h; inhibition, % (no concentration beside the values); AID 1885;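 active = mean inhibition across valid replicates above about 55%, limit read from the data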;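 also: signal also drops with host cell toxicity which is not excluded here; 0% = plate median of DMSO wells and 100% = zero luminescence signal; higher percent means less beta-gal luminescence so fewer parasites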
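System – NIH/3T3 host cells with β-galactosidase reporter T. cruzi · Doses – single 50 nL compound addition per well in DMSO · Reagent – 5000 T. cruzi trypomastigotes/well · Medium – Low-serum DMEM with 2% FBS · Timing – ≥90 h infection period, 3 h prior cell attachment · Evaluation – parasite load inhibition, % · Technique – GalScreen luminescence, 60 min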
AI-2 QS modul = Vibrio harveyi AI-2 quorum sensing modulation | Vibrio harveyi JMH597 AI-2 luminescence/OD600 ratio, 9 h; active compounds read low; strain lacks LuxN and CqsS sensors; 0 = neutral-control median | activity change, % at 7.5 µM | actives 0.4% (n = 300,000) | AID 2094; in the data active = activity change below about -75%, passing the limit was not always enough;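 also: luminescence divided by OD600 gain over 9 h not by final OD600 alone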
V-ATPase pH = alters yeast V-ATPase proton transport. S. cerevisiae, pHLuorin cytosolic pH fluorescence. response, % at 10 µM. actives 0.37% (n = 350,000); in the data active = response mostly above about 7.3%, no sharp cut-off; inactive = mostly below about 5.4%; also: actives read high
An asterisk follows results filed as active; x = no result shown.

SMILES	HIF act	CR mimetic SO	NRP1-CendR mod	T cruzi repl	AI-2 QS modul	V-ATPase pH
CC(C)CCN(C(=O)CNC(=O)c1ccco1)C(C(=O)NC1CCCCC1)c1ccco1 (centres undefined)	0.4	97.5	1.4	6.6	3.6	2.3
COc1ccc(C(=O)C2CCCN(C(=O)C3CCOCC3)C2)cc1OC (centres undefined)	423.6*	100.2	4.4	-1.6	9.6	1.1
Cc1c(NS(=O)(=O)c2cc(NC(=O)CCN3CCCC(C)C3)ccc2Cl)c(=O)n(-c2ccccc2)n1C (centres undefined)	0.2	107.1	-10.7	-7.0	-10.5	0.7
COc1ccc2c(c1)c(CC(=O)Nc1cc(C)ccc1C)c(C)n2C(=O)c1ccc(Cl)cc1	-0.1	103.5	-9.6	59.7*	2.9	-0.9
CCn1cnc2sc(C(=O)Nc3ccc4c(c3)OCO4)c(C)c2c1=O	1.8	97.0	16.9	-4.0	36.4	3.9
COc1ccc(-n2c(-c3ccc(Br)cc3)c[n+]3c2CCc2ccccc2-3)cc1	1.5	102.0	13.9	59.6*	16.4	-6.0
C/C(=N\N1C(=O)c2ccccc2NC1c1ccccc1)c1ccccc1O (centres undefined)	2.3	97.7	13.5	65.6*	7.8	0.5
CC(=O)OCCN1C(=O)c2cccc3cc([N+](=O)[O-])cc(c23)C1=O	-0.6	113.5	x	73.5*	37.0	x
O=S(=O)(c1ccccc1)N1CCN=C1SCc1ccc(Cl)c(Cl)c1	0.0	95.0	-14.6	33.1	2.2	37.2*
Cc1ccc(S(=O)(=O)Nc2ccc3ccccc3n2)cc1	0.1	100.2	-4.4	13.0	33.4	-2.4
CCCCn1nc(C(=O)Nc2ccc3c(c2)OCCO3)c2ccccc2c1=O	x	87.2	4.9	x	x	2.4
CCCc1nc2c(C)cc(Br)cn2c1Cc1ccsc1	x	x	9.9	x	x	x
COC(=O)CCCn1cc(CN2CC(N3CCN(C)CC3)CS2(=O)=O)nn1 (centres undefined)	x	x	3.4	x	x	x
N#Cc1cc2ccccc2nc1SCC(=O)Nc1ccc(S(=O)(=O)N2CCCC2)cc1	-0.5	100.5	0.8	56.3*	17.6	-0.8
CSc1cccc(CN2CCN(Cc3ccccc3)C(CCO)C2)c1 (centres undefined)	0.2	83.8	24.3*	37.5	40.5	-1.8
O=[N+]([O-])c1cc(Br)ccc1C[n+]1ccccc1	x	x	5.9	x	x	1.1
CN(Cc1ccc(Cl)cc1)C(CCc1ccccc1)C(=O)NC1CCCCC1 (centres undefined)	x	x	19.6*	x	x	x
O=C(COC(=O)/C=C/c1ccccc1Cl)NC(=O)NCc1ccccc1	x	73.2	-0.4	x	x	2.6
CC(NC(=O)C(=O)N/N=C\c1ccc([N+](=O)[O-])cc1)c1ccccc1 (centres undefined)	1.1	123.9	0.0	-0.6	27.4	-1.4
COc1ccc(OC)c(S(=O)(=O)N(C)CC(=O)Nc2ccc3c(c2)OCO3)c1	0.0	93.9	32.1*	-6.3	19.7	-1.3
O=C(N/N=C/c1cc(Br)c(O)c(Br)c1O)c1cccnc1	0.7	133.3	-14.2	1.7	72.0	-2.8
CCOC(=O)c1[nH]c2ccccc2c1NC(C)=O	-0.4	101.5	0.8	-13.1	-5.3	2.6
Clc1ccccc1CN(Cc1ccccc1)C(c1cccs1)c1nnnn1C1CCCC1 (centres undefined)	-0.2	98.8	1.0	35.2	x	-2.5
CC(NC(=O)C12CC3CC(CC(O)(C3)C1)C2)c1ccc(Cl)cc1Cl (centres undefined)	16.0*	90.0	13.0	10.8	19.2	-6.3
O=C(/C(=C/c1ccc(Cl)cc1)c1nc2ccccc2[nH]1)c1cccs1	-4.1	116.8	1.2	59.1*	22.7	-4.7
CCN(c1ccccc1)S(=O)(=O)c1ccc(C(=O)N(CCCN(C)C)c2nc3cc4c(cc3s2)OCO4)cc1	-0.5	97.9	22.5*	23.9	5.6	2.3
Cc1nnc(SCCN2C(=O)c3ccccc3C2=O)[nH]c1=O	0.0	102.7	-0.5	-7.7	8.9	3.5
Nc1cnnc(N/N=C\c2ccccc2)c1Cl	1.8	116.8	-2.0	x	-6.3	-2.3

Source: PubChem
